Published values from different studies.
SLC6A6: Sodium- and chloride-dependent taurine transporter (SLC6A6, Homo sapiens, UniProt P31641)
TRPM8: Transient receptor potential cation channel subfamily M member 8 (TRPM8, Homo sapiens, UniProt Q7Z2W7)
CD36: Platelet glycoprotein 4 (CD36, Homo sapiens, UniProt P16671)
LATS2: Serine/threonine-protein kinase LATS2 (LATS2, Homo sapiens, UniProt Q9NRM7)
AKR1B1: Aldo-keto reductase family 1 member B1 (AKR1B1, Homo sapiens, UniProt P15121)

N=C(N)NCC(=O)O  Kd (SLC6A6; binding; MST): 35.8 µM
COc1ccc(NC(=O)[C@@H]2C[C@H](C)CC[C@H]2C(C)C)cc1  EC50 (TRPM8; ion current; agonist; patch clamp): 4 µM
Cc1ncsc1-c1ccc(CNC(=O)[C@@H]2C[C@@H](O)CN2C(=O)[C@@H](NC(=O)COCCOCCOCCNC(=O)C[C@@H]2N=C(c3ccc(Cl)cc3)c3c(sc(C)c3C)-n3c(C)nnc32)C(C)(C)C)cc1  Kd (CD36; binding; SPR): 9.6 µM
NCCCC(=O)O  Kd (SLC6A6; binding; MST): 26 µM
O=C(c1ccccc1)c1ccc(OCCCn2cnc3ccccc3c2=O)cc1  Kd (CD36; binding; MST): 10 µM
Cc1cc(-c2ccnc3[nH]cc(F)c23)cc(F)c1[C@@]1(O)[C@H](C)CN(C2CCS(=O)(=O)CC2)C[C@@H]1C  IC50 (LATS2; enzyme activity; inhibitor; radiometric): 0.0055 µM
CNC(=O)C(C)(C(C)C)C(C)C  EC50 (TRPM8; calcium signal; agonist): 56.5 µM
OC1(c2ccc(-c3ccnc4[nH]cc(F)c34)cc2)CCNCC1  IC50 (LATS2; enzyme activity; inhibitor; radiometric): 0.0057 µM
CCCCCCCP(=O)(C(C)C)C(C)C  EC50 (TRPM8; calcium signal; agonist): 4.73 µM
CCCCCCCCCP(=O)(C(C)C)C(C)C  EC50 (TRPM8; ion current; agonist; patch clamp): 24.8 µM
COc1cc(/C=N/NC(=S)N/N=C\c2ccc(Cl)c(Cl)c2)ccc1Oc1ccnc2cc(Cl)ccc12  IC50 (AKR1B1; enzyme activity; inhibitor; absorbance): 13.4 µM
CCCCC(=O)Nc1ccc(-c2ccc3ncn(CCC)c(=O)c3c2)cn1  Kd (Phosphatidylinositol 5-phosphate 4-kinase type-2 gamma (PIP4K2C, Homo sapiens, UniProt Q8TBX8); binding; competition with immobilised ligand): 0.00655 µM
COc1cc(/C=N/NC(=S)N/N=C/c2ccccc2)ccc1Oc1ccnc2cc(Cl)ccc12  IC50 (AKR1B1; enzyme activity; inhibitor; absorbance): 17.2 µM
Cc1cc(-c2ccnc3[nH]cc(F)c23)cc(F)c1[C@@]1(O)[C@H](C)CN(C(=O)CN)C[C@@H]1C  Kd (LATS2; binding; TR-FRET): 0.00049 µM
COc1cc(/C=N/NC(=S)N/N=C\c2ccc([N+](=O)[O-])cc2)ccc1Oc1ccnc2cc(Cl)ccc12  IC50 (AKR1B1; enzyme activity; inhibitor; absorbance): 16.6 µM
O=C1NC(c2cccc([N+](=O)[O-])c2)=CCN1c1ccccc1O  EC50 (TRPM8; ion current; agonist; patch clamp): 0.412 µM
Fc1c[nH]c2nccc(-c3ccc(C4CCNCC4)cc3)c12  IC50 (LATS2; enzyme activity; inhibitor; radiometric): 0.011 µM
COc1cc(/C=N/NC(=S)NN=Cc2ccc([N+](=O)[O-])o2)ccc1Oc1ccnc2cc(Cl)ccc12  Ki (AKR1B1; enzyme activity; inhibitor): 4.65 µM
